From paper PMC6435016 (Biophysics and Physicobiology, 2019)
Each block holds one molecule with its values, some of them ahead of it.

Assays:
[1] = system: intracellular tail of inducible T-cell co-stimulator; assay: SPR binding to intracellular tail of inducible T-cell co-stimulator; conditions: data not shown
[2] = system: CD28 (biotinylated 41-residue phosphopeptide corresponding to cytoplasmic region of CD28); assay: SPR binding to immobilized CD28 cytoplasmic phosphopeptide; conditions: 25°C
[3] = CD thermal stability / transition curve at 222 nm; format: physicochemical; conditions: following dissociation of the dimer
In short: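 Human Grb2 SH2 (residues 60–152) expressed as GST fusion in E. coli BL21(DE3); monomer and dimer split by gel filtration. 0.04 mg mL⁻¹ in PBS pH 7.4, 1.0 cm cell; 222 nm signal heated 20–80°C at 1.0°C min⁻¹. Tm from two-state fit, zero heat-capacity change. Samples heated to 50°C, cooled to 20°C, then rerun by far-UV CD and SEC (PBS, 280 nm).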

[4] = fluorescence and SEC; similar to Grb2 SH2 dimer dissociating at 40–45°C; ref [39]; cited from earlier work
[5] = SEC analysis of monomer/dimer state; format: physicochemical; conditions: data not shown

Molecule: W121S: Grb2 SH2 mutant, Trp121 replaced by Ser, by site-directed mutagenesis
- binding to intracellular tail of inducible T-cell co-stimulator [1]: could not bind
- ability to bind to CD28 ([2]; monomer and dimer of W121S at 800, 1600, 3200, 6400 nM): loses the ability to bind to CD28

- Ka,kin ([2]; association constant calculated from the two kinetic rate constants): 117000 M⁻¹
Molecule: monomer: SH2 domain of human Grb2 (residues 60–152), monomer fraction purified by gel filtration
- temperature of denaturation of monomer [3]: around 60 °C

B1: Gads SH2: SH2 domain of Grb2-related adaptor downstream of Shc (Gads) (protein)
chain: WFHEGLSRHQAENLLMGKEVGFFIIRASQSSPGDFSISVRHEDDVQHFKVMRDNKGNYFLWTEKFPSLNKLVDYYRTNSISRQKQIFLRDRT
- thermal transition (dimer to monomer) [4]: A similar transition was recently reported
- oligomeric state [5]: exists as a monomer with a small population of dimers
